Measured values published in ChEMBL document CHEMBL5149972, “Novel Antimalarial Tetrazoles and Amides Active against the Hemoglobin Degradation Pathway in Plasmodium falciparum” (J Med Chem, 2021).
pEC50: −log10 of the molar value.

Assays:
Type in all cases: functional, organism-based
[1] = system: Plasmodium falciparum; assay: (§1) Antiplasmodial activity against Rac-N-(Pyridin-3-yl(1-(o-tolyl)-1H-tetrazol-5-yl)methyl)-N-(3-(trifluoromethyl)benzyl)Cyclopropanamine resistant Plasmodium falciparum 3D7 clone F1-C1 ring-stage parasite assessed as parasite growth inhibition incubated for 72 hrs by SYBR Green and MitoTracker Deep Red FM dye based flow cytometry
In short: (§2)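 Clonal 3D7-A10 lines recovered after single-step selection; ring stages at 0.2% parasitemia, 1% hematocrit in RPMI-1640 with 0.5% Albumax. 72 h exposure to a 10-point 2-fold dilution series in duplicate with DMSO controls, final DMSO <0.5%. Survival read by flow cytometry, SYBR Green as nuclear stain and MitoTracker Deep Red FM as vital dye. EC₅₀ and EC₉₀ reported with fold shift relative to parental 3D7-A10.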

[2] = system: Plasmodium falciparum; assay: Antiplasmodial activity against chloroquine and piperaquine resistant Plasmodium falciparum Dd2-M343L mutant replaced with endogenous pfcrt locus with the recombinant Dd2 sequence and the PPQ resistance-conferring M343L at endogenous pfcrt Dd2 locus infected in human RBC assessed as parasite growth inhibition incubated for 72 hrs by SYBR Green dye based fluorescence assay; conditions: Erythrocyte
In short: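 Gene-edited Dd2 lines with the endogenous pfcrt locus replaced by zinc-finger nuclease editing. Concentration-response curves run with technical duplicates at each concentration; values are the average of two biological replicates, with std dev given where more replicates were collected.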

[3] = system: Plasmodium falciparum; assay: Antiplasmodial activity against drug resistant Plasmodium falciparum Dd2 infected in human RBC assessed as parasite growth inhibition incubated for 72 hrs by SYBR Green dye based fluorescence assay; conditions: Plasmodium falciparum, Dd2, Erythrocyte, 72 h
In short: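 Blood-stage cultures at 2% hematocrit, human O+ RBCs, RPMI 1640 + 25 mM HEPES, 0.5% Albumax-I, 23 mM bicarbonate, 92 μM hypoxanthine. Start at 0.5% parasitemia; 72 h at 37°C, 5% CO₂; freeze-thaw, then SYBR Green in saponin/Triton lysis buffer, 4 h RT dark; fluorescence ex 485/em 535 nm. 10-point curves, technical duplicates or triplicates, final 0.5% DMSO; four-parameter fit gives EC₅₀; mean ± std dev of biological replicates.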

[4] = system: Plasmodium falciparum; assay: Antiplasmodial activity against lab-derived […] resistant Plasmodium falciparum Dd2-PfeEF2 mutant infected in human RBC assessed as parasite growth inhibition incubated for 72 hrs by SYBR Green dye based fluorescence assay; conditions: Erythrocyte
[5] = system: Plasmodium falciparum; assay: as §1, with “F1-E4” for “F1-C1”; in short: as §2
[6] = system: Plasmodium falciparum; assay: as §1, with “F2-H12” for “F1-C1”; in short: as §2
[7] = system: Plasmodium falciparum; assay: as §1, with “F2-A11” for “F1-C1”; in short: as §2
[8] = system: Plasmodium falciparum; assay: Antiplasmodial activity against chloroquine and pyrimethamine resistant Plasmodium falciparum K1 infected in human RBC assessed as parasite growth inhibition incubated for 72 hrs by SYBR Green dye based fluorescence assay; conditions: K1, Erythrocyte

Work on `Cc1ccccc1-n1nnnc1C(c1cccnc1)N(Cc1cccc(C(F)(F)F)c1)C1CC1` (racemic) yielded a pEC50 ([1]; 3D7 clone F1-C1, 72 h) of 6.27, an EC90 ([1]; 3D7 clone F1-C1, time 72 hrs) of 1000 nM and a pEC50 [2] of 4.42. It also gave a pEC50 [3] of 6.27, a pEC50 [4] of 6.04 and a pEC50 ([5]; 3D7 clone F1-E4, 72 h) of 6.13. For the same compound, the EC90 ([5]; 3D7 clone F1-E4, time 72 hrs) was 1500 nM, the pEC50 ([6]; 3D7 clone F2-H12, 72 h) was 6.19 and the EC90 ([6]; 3D7 clone F2-H12, time 72 hrs) was 1300 nM. For the same compound, the pEC50 ([7]; 3D7 clone F2-A11, 72 h) was 6.17, the EC90 ([7]; 3D7 clone F2-A11, time 72 hrs) was 1300 nM and the pEC50 [8] was 6.44.
